From ChEMBL document CHEMBL1773027, “Development of new indole-derived neuroprotective agents” (2011)
Activity calls are given as the source filed them. No cut-off for these calls is given here.

Tests used:
Rattus norvegicus [1] = assay: Neuroprotective activity against ACR-intoxicated Sprague-Dawley rat assessed as decrease in malinoaldehyde level in brain at 50 mg/kg, ip administered 10 mins prior to ACR injection 3 days per week for 3 weeks […] relative to control; type: functional; set-up: scale not given: the % may be the effect or the level left; settings: route intraperitoneal
Rattus norvegicus [2] = assay: Neuroprotective activity against ACR-intoxicated Sprague-Dawley rat assessed as decrease in LDH level in brain at 50 mg/kg, ip administered 10 mins prior to ACR injection 3 days per week for 3 weeks by spectrofluorimetrically relative to control; type: functional; set-up: scale not given: the % may be the effect or the level left; settings: route intraperitoneal
Procedure, shortened: (§1)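 Female Sprague–Dawley rats (n = 10/group) were dosed ip with ACR 50 mg/kg (water). Pretreatment was 50 mg/kg ip in 2% Tween 80 given 10 min earlier, 3 days/week for 3 weeks. The brain 10% homogenate (50 mM Tris–HCl pH 7.4, 300 mM sucrose) was centrifuged 1800 × g for 10 min at 4 °C. Supernatant LDH and CK activities were read spectrophotometrically by kit, as U/mg protein.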

Brain = assay: Neuroprotective activity against ACR-intoxicated Sprague-Dawley rat brain assessed as appearance of normal neuron at 50 mg/kg, ip administered 10 mins prior to ACR injection 3 days per week for 3 weeks by hematoxylin and eosin staining method relative to ACR group; type: functional, organism-based; set-up: dose 50 mg/kg
Procedure, shortened: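 After 3 weeks of ACR (50 mg/kg ip, water) plus pretreatment (50 mg/kg ip in 2% Tween 80, 10 min before, 3 days/week), rat brains were fixed in buffered formalin for 1 week. They were then washed in tap water for 24 h, dehydrated through graded alcohol, cleared in xylene and paraffin-embedded. Sections were examined microscopically for neuronal morphology.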

Rattus norvegicus [3] = assay: Neuroprotective activity against ACR-intoxicated Sprague-Dawley rat assessed as increase in CK level in brain at 50 mg/kg, ip administered 10 mins prior to ACR injection 3 days per week for 3 weeks by spectrofluorimetrically relative to control; type: functional; settings: route intraperitoneal; procedure, shortened: as §1
Rattus norvegicus [4] = assay: Neuroprotective activity against ACR-intoxicated Sprague-Dawley rat assessed as increase in SOD level in brain at 50 mg/kg, ip administered 10 mins prior to ACR injection 3 days per week for 3 weeks by spectrofluorimetrically relative to control; type: functional; settings: route intraperitoneal
Procedure, shortened: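 Female Sprague–Dawley rats (160–180 g, n = 10/group) received ACR 50 mg/kg ip in water. Test agents were given at 50 mg/kg ip in 2% Tween 80, 10 min before ACR, 3 days/week for 3 weeks. Brain was homogenized 10% w/v in ice-cold 50 mM Tris–HCl pH 7.4 with 300 mM sucrose and spun 1800 × g for 10 min at 4 °C. Supernatant MDA, GSH, GPx and SOD were read spectrophotometrically by kit and expressed per mg protein (Lowry).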

Rattus norvegicus [5] = assay: Neuroprotective activity against ACR-intoxicated Sprague-Dawley rat assessed as decrease in dopamine level in brain at 50 mg/kg, ip administered 10 mins prior to ACR injection 3 days per week for 3 weeks by spectrofluorimetrically relative to control; type: functional; set-up: scale not given: the % may be the effect or the level left; settings: route intraperitoneal
Procedure, shortened: (§2)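 In this rat model (female Sprague–Dawley, n = 10/group), ACR 50 mg/kg ip in water was preceded by 10 min with agent at 50 mg/kg ip in 2% Tween 80, 3 days/week for 3 weeks. Brain dopamine was determined spectrofluorimetrically and expressed as ng/g tissue.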

Rattus norvegicus [6] = assay: Neuroprotective activity against ACR-intoxicated Sprague-Dawley rat assessed as increase in noradrenaline level in brain at 50 mg/kg, ip administered 10 mins prior to ACR injection 3 days per week for 3 weeks by ELISA relative to control; type: functional; settings: route intraperitoneal
Procedure, shortened: (§3)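 Female Sprague–Dawley rats (n = 10/group) were injected with ACR 50 mg/kg ip in water, with agent at 50 mg/kg ip in 2% Tween 80 10 min before, 3 days/week for 3 weeks. Brain was homogenized 10% w/v in 50 mM Tris–HCl pH 7.4 with 300 mM sucrose and spun 1800 × g for 10 min at 4 °C. Adrenaline and noradrenaline were measured in the supernatant, as ng/mg protein.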

Rattus norvegicus [7] = assay: Neuroprotective activity against ACR-intoxicated Sprague-Dawley rat assessed as decrease in GSH level in brain at 50 mg/kg, ip administered 10 mins prior to ACR injection 3 days per week for 3 weeks […] relative to control; type: functional; set-up: scale not given: the % may be the effect or the level left; settings: route intraperitoneal
Rattus norvegicus [8] = assay: Neuroprotective activity against ACR-intoxicated Sprague-Dawley rat assessed as increase in Gpx level in brain at 50 mg/kg, ip administered 10 mins prior to ACR injection 3 days per week for 3 weeks […] relative to control; type: functional; settings: route intraperitoneal
Rattus norvegicus [9] = assay: Neuroprotective activity against ACR-intoxicated Sprague-Dawley rat assessed as increase in adrenaline level in brain at 50 mg/kg, ip administered 10 mins prior to ACR injection 3 days per week for 3 weeks by ELISA relative to control; type: functional; settings: route intraperitoneal; procedure, shortened: as §3
Rattus norvegicus [10] = assay: Neuroprotective activity against ACR-intoxicated Sprague-Dawley rat assessed as increase in dopamine level in brain at 50 mg/kg, ip administered 10 mins prior to ACR injection 3 days per week for 3 weeks by spectrofluorimetrically relative to control; type: functional; settings: route intraperitoneal; procedure, shortened: as §2
Rattus norvegicus [11] = assay: Neuroprotective activity against ACR-intoxicated Sprague-Dawley rat assessed as increase in GSH level in brain at 50 mg/kg, ip administered 10 mins prior to ACR injection 3 days per week for 3 weeks […] relative to control; type: functional; settings: route intraperitoneal

Row | SMILES | Activity (Rattus norvegicus [1]) | Activity (Rattus norvegicus [2]) | Activity (Brain) | Activity (Rattus norvegicus [3]) | Activity (Rattus norvegicus [4]) | Activity (Rattus norvegicus [5]) | Activity (Rattus norvegicus [6]) | Activity (Rattus norvegicus [7]) | Activity (Rattus norvegicus [8]) | Activity (Rattus norvegicus [9]) | Activity (Rattus norvegicus [10]) | Activity (Rattus norvegicus [11])
1 | C=NC(Cc1c[nH]c2ccccc12)C(=O)C1C(N)=NC(=N)N=C1N (centres undefined) | 5% | 10% | Active | 7% | 3% | 2% | 1% | 18% | 1% | 10% | – | –
2 | C=NC(Cc1c[nH]c2ccccc12)C(=O)C1C(N)=NNC1N (centres undefined) | 22% | 20% | Active | 22% | 12% | – | 6% | – | 25% | 15% | 15% | 9%
3 | N[C@@H](Cc1c[nH]c2ccccc12)C(=O)O [TRYPTOPHAN] | 25% | 35% | – | 27% | 18% | – | 16% | – | 38% | 17% | 21% | 9%
4 | O=C(Cc1nnn[nH]1)NC(Cc1c[nH]c2ccccc12)C(=O)O (centres undefined) | 26% | 35% | Active | 64% | 94% | – | 21% | – | 50% | 67% | 29% | 36%
5 | CCOC(=O)c1c(N)cnc(Cc2c[nH]c3ccccc23)c1Nc1ccccc1 | 10% | 20% | Active | 14% | 6% | – | 2% | 18% | 23% | 14% | 9% | –
